Reference: ChEMBL document CHEMBL1152849, “Design, synthesis and AChE inhibitory activity of indanone and aurone derivatives” (Eur J Med Chem, 2009)

How the values were obtained:
Butyrylcholinesterase = Butyrylcholinesterase (Rattus norvegicus, UniProt Q9JKC1); test: Inhibition of BChE in rat serum after 15 mins by modified Ellman method; type: cell-free
Acetylcholinesterase = target: T1, Acetylcholinesterase (Rattus norvegicus, UniProt P37136); test: Inhibition of AChE in rat cortex after 15 mins by modified Ellman method
T1 sequence (P37136 whole entry): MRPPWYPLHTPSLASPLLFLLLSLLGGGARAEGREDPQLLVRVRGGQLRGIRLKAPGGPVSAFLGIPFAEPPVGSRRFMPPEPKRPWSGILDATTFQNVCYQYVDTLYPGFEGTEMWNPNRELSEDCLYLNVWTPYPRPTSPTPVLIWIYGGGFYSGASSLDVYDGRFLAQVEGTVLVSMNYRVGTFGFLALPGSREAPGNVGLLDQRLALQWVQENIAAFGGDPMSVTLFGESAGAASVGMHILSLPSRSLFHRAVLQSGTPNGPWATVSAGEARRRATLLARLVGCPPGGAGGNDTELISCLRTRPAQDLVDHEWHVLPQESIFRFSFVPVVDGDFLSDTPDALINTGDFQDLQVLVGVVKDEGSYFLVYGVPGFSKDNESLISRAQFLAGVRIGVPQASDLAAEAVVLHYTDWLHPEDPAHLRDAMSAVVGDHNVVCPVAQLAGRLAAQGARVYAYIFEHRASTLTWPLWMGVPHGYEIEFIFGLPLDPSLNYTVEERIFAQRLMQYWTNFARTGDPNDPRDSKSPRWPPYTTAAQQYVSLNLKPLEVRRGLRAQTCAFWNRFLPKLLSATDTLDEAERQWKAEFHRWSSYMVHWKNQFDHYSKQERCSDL

Mus musculus [1] = test: Cognitive enhancing effect against scopolamine-induced acquisition memory deficit in mouse assessed as escape latency at 2 mg/kg, intragastric gavage after 24 hrs by step-down passive avoidance test; type: functional
In short: (§1)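 Step-down passive avoidance in mice, 10 per group. In training, each mouse was placed on the platform and its latency to step down onto the grid with all four paws was recorded. It was shocked immediately on stepping down, and the session lasted 3 min. Memory was scored as step-down errors (times) and escape latency (s), each given as mean ± deviation.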

Mus musculus [2] = test: Cognitive enhancing effect against scopolamine-induced acquisition memory deficit in mouse assessed as times of step-down at 2 mg/kg, intragastric gavage after 24 hrs by step-down passive avoidance test; type: functional; in short: as §1
Mus musculus [3] = test: Cognitive enhancing effect against scopolamine-induced acquisition memory deficit in mouse assessed as times of step-down at 5 mg/kg, intragastric gavage after 24 hrs by step-down passive avoidance test; type: functional; in short: as §1
Mus musculus [4] = test: Cognitive enhancing effect against scopolamine-induced acquisition memory deficit in mouse assessed as escape latency at 10 mg/kg, intragastric gavage after 24 hrs by step-down passive avoidance test; type: functional; in short: as §1
Mus musculus [5] = test: Cognitive enhancing effect against scopolamine-induced acquisition memory deficit in mouse assessed as times of step-down at 10 mg/kg, intragastric gavage after 24 hrs by step-down passive avoidance test; type: functional; in short: as §1
Mus musculus [6] = test: Cognitive enhancing effect against scopolamine-induced acquisition memory deficit in mouse assessed as escape latency at 5 mg/kg, intragastric gavage after 24 hrs by step-down passive avoidance test; type: functional; in short: as §1

Sequence of Butyrylcholinesterase (Q9JKC1 whole entry): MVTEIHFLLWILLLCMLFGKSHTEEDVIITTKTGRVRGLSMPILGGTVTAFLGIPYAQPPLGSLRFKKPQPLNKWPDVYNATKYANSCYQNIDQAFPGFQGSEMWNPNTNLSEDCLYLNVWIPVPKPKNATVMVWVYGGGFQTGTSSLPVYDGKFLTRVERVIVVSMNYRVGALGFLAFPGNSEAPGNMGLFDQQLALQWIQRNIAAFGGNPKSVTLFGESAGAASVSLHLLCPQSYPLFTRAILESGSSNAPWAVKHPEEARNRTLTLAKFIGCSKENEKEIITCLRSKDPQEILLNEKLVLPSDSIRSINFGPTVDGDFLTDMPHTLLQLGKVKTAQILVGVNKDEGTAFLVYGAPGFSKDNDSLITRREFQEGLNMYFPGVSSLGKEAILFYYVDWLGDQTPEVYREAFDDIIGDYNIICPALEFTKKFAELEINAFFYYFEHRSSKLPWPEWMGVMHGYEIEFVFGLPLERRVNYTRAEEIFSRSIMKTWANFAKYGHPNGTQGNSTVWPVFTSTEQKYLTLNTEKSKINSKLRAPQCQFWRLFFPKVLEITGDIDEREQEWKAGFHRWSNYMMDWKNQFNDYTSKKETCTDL

SMILES | IC50 (Butyrylcholinesterase) [µM] | IC50 (Acetylcholinesterase) [µM] | also measured
COc1cc2c(cc1OC)C(=O)/C(=C/c1cccc(CN3CCCC3)c1)C2 | 41.6 | 0.24 | –
COc1cc2c(cc1OC)C(=O)/C(=C/c1ccc(CN3CCCCC3)cc1)C2 | 84.6 | 0.1 | –
COc1cc2c(cc1OC)C(=O)/C(=C/c1ccc(CN(C)C)cc1)C2 | 315 | 0.42 | –
COc1cc2c(cc1OC)C(=O)C(Cc1ccc(CN3CCCCC3)cc1)C2 (stereo not drawn) | 48.3 | 0.12 | –
COc1cc2c(cc1OC)C(=O)/C(=C/c1cccc(CN3CCCC3)c1)O2 | 72 | 0.29 | –
CCN(CC)Cc1ccc(CC2Oc3cc(OC)c(OC)cc3C2=O)cc1 (stereo not drawn) | 16.4 | 0.44 | –
CCN(CC)Cc1cccc(CC2Oc3cc(OC)c(OC)cc3C2=O)c1 (stereo not drawn) | 38.2 | 1.07 | –
COc1cc2c(cc1OC)C(=O)C(Cc1ccc(CN(C)C)cc1)C2 (stereo not drawn) | 40.7 | – | –
COc1cc2c(cc1OC)C(=O)C(Cc1ccc(CN3CCCC3)cc1)O2 (stereo not drawn) | 49.8 | 0.62 | –
CCN(CC)Cc1cccc(CC2Cc3cc(OC)c(OC)cc3C2=O)c1 (stereo not drawn) | 32 | 1.48 | –
COc1cc2c(cc1OC)C(=O)C(Cc1cccc(CN(C)C)c1)C2 (stereo not drawn) | 25.2 | 3.74 | –
CCN(CC)Cc1cccc(/C=C2\Cc3cc(OC)c(OC)cc3C2=O)c1 | 71 | 0.44 | –
COc1cc2c(cc1OC)C(=O)/C(=C/c1cccc(CN(C)C)c1)C2 | 89.3 | 2.14 | –
CCN(C)Cc1ccc(/C=C2\Cc3cc(OC)c(OC)cc3C2=O)cc1 | 20.1 | 0.27 | –
COc1cc2c(cc1OC)C(=O)C(CC1CCN(Cc3ccccc3)CC1)C2 (stereo not drawn) [DONEPEZIL] | – | – | Activity (Mus musculus [1]): 75 s; Activity (Mus musculus [2]): 1.9
COc1cc2c(cc1OC)C(=O)/C(=C/c1cccc(CN3CCCCC3)c1)C2 | 55.2 | 0.16 | –
COc1cc2c(cc1OC)C(=O)/C(=C/c1cccc(CN3CCCCC3)c1)O2 | 45 | 0.082 | –

SMILES | IC50 (Butyrylcholinesterase) [µM] | IC50 (Acetylcholinesterase) [µM] | also measured
CCN(CC)Cc1ccc(/C=C2\Cc3cc(OC)c(OC)cc3C2=O)cc1 | 82 | 0.035 | Activity (Mus musculus [1]): 47 s; Activity (Mus musculus [3]): 2; Activity (Mus musculus [4]): 60 s; Activity (Mus musculus [5]): 1.6; Activity (Mus musculus [2]): 2.67; Activity (Mus musculus [6]): 55 s
COc1cc2c(cc1OC)C(=O)C(Cc1cccc(CN3CCCC3)c1)C2 (stereo not drawn) | 42.2 | 2.58 | –
COc1cc2c(cc1OC)C(=O)C(Cc1cccc(CN3CCCCC3)c1)O2 (stereo not drawn) | 98.1 | 0.24 | –
COc1cc2c(cc1OC)C(=O)/C(=C/c1ccc(CN3CCCC3)cc1)O2 | 36.4 | 0.16 | –
COc1cc2c(cc1OC)C(=O)/C(=C/c1ccc(CN3CCCC3)cc1)C2 | 26.6 | 0.045 | –
CCN(C)Cc1cccc(CC2Oc3cc(OC)c(OC)cc3C2=O)c1 (stereo not drawn) | 25.9 | 1.54 | –
CCN(C)Cc1ccc(CC2Cc3cc(OC)c(OC)cc3C2=O)cc1 (stereo not drawn) | 34.5 | 0.38 | –
CCN(C)Cc1cccc(/C=C2\Oc3cc(OC)c(OC)cc3C2=O)c1 | 23.6 | 0.7 | –
CCN(C)Cc1cccc(/C=C2\Cc3cc(OC)c(OC)cc3C2=O)c1 | 36.8 | 0.49 | –
CCN(C)C(=O)Oc1cccc([C@H](C)N(C)C)c1 [RIVASTIGMINE] | – | – | Activity (Mus musculus [1]): 73 s; Activity (Mus musculus [2]): 2
COc1cc2c(cc1OC)C(=O)C(Cc1cccc(CN3CCCC3)c1)O2 (stereo not drawn) | 57.6 | 7.02 | –
CCN(CC)Cc1ccc(CC2Cc3cc(OC)c(OC)cc3C2=O)cc1 (stereo not drawn) | 11.7 | 0.29 | –
COc1cc2c(cc1OC)C(=O)C(Cc1cccc(CN3CCCCC3)c1)C2 (stereo not drawn) | 70.4 | 0.66 | –
CCN(CC)Cc1ccc(/C=C2\Oc3cc(OC)c(OC)cc3C2=O)cc1 | 47.9 | 0.14 | –
COc1cc2c(cc1OC)C(=O)C(Cc1ccc(CN3CCCC3)cc1)C2 (stereo not drawn) | 33.2 | 0.15 | –
CCN(C)Cc1cccc(CC2Cc3cc(OC)c(OC)cc3C2=O)c1 (stereo not drawn) | 18.5 | 0.69 | –
CCN(CC)Cc1cccc(/C=C2\Oc3cc(OC)c(OC)cc3C2=O)c1 | 65.1 | 1.18 | –
